Tests used:
D(2) dopamine receptor [1] = biological target: T1, D(2) dopamine receptor (Rattus norvegicus, UniProt P61169); test: Binding affinity against rat Dopamine receptor D2.
[2] = biological target: T2, Adrenergic receptor alpha-1 (Rattus norvegicus, UniProt P15823+P23944+P43140); test: Binding affinity against rat Alpha-1 adrenergic receptor.; assay type: protein assay
T2 sequence (P15823 whole entry): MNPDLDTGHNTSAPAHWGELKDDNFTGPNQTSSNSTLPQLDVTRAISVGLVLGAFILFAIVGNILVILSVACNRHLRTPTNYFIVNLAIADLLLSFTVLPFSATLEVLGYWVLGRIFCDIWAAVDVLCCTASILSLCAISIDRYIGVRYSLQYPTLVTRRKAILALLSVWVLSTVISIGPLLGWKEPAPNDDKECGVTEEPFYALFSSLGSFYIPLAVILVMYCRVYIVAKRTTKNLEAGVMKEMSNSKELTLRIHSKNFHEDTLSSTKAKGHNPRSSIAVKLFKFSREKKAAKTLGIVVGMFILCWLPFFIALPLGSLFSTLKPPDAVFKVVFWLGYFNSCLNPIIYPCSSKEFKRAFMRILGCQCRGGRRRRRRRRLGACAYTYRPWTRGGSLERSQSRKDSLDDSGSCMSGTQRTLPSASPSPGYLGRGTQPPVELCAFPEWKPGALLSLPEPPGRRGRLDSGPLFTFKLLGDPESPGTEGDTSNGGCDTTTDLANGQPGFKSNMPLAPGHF
T2 sequence (P23944 whole entry): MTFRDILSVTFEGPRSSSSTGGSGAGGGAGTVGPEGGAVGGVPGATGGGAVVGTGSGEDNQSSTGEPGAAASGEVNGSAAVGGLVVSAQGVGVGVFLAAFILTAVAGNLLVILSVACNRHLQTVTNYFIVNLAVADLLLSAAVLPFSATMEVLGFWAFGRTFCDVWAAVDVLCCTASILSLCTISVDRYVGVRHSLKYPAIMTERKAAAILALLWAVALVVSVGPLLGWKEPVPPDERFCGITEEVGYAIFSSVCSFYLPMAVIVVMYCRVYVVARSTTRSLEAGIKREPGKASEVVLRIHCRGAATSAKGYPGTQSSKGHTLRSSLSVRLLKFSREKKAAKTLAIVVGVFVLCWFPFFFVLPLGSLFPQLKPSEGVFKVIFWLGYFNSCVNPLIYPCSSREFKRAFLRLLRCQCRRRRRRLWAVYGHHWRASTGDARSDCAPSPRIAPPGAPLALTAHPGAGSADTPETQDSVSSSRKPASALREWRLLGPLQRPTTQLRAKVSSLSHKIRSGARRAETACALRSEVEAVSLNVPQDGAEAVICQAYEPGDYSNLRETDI
T2 sequence (P43140 whole entry): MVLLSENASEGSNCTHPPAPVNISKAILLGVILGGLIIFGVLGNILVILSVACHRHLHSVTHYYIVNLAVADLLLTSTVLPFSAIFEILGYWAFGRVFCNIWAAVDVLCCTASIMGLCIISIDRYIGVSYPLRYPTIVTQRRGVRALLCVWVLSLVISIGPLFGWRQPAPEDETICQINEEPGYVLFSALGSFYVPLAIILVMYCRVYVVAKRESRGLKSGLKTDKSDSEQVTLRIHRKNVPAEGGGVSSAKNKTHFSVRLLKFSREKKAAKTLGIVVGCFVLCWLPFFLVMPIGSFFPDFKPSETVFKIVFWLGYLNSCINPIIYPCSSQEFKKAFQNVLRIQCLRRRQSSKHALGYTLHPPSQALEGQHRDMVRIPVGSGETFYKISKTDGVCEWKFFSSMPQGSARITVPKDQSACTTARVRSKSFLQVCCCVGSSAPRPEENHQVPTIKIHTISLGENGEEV

[3] = biological target: Serotonin 2 (5-HT2) receptor (Rattus norvegicus, UniProt P30994+P08909+P14842); test: Binding affinity in radioreceptor binding assay by using [3H]5-HT radioligand against 5-hydroxytryptamine 2 receptor; assay type: protein assay
[4] = biological target: Serotonin 1 (5-HT1) receptor (Rattus norvegicus, UniProt P28564+P30940+P19327+P28565); test: Binding affinity in radioreceptor binding assay by using [3H]5-HT radioligand against 5-hydroxytryptamine 1 receptor; assay type: protein assay
[5] = biological target: T3, 5-hydroxytryptamine receptor 1B (Rattus norvegicus, UniProt P28564); test: Binding affinity determined in radioreceptor binding assay by using [3H]5-HT radioligand against 5-hydroxytryptamine 1B receptor
Method in brief: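 Rat cortical tissue labelled with [3H]serotonin. The incubation medium included 8-OH-DPAT at 100 nM final. Run in duplicate, with one to five concentration–response curves per compound.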

[6] = biological target: T4, 5-hydroxytryptamine receptor 1A (Rattus norvegicus, UniProt P19327)
T4 sequence (P19327 whole entry): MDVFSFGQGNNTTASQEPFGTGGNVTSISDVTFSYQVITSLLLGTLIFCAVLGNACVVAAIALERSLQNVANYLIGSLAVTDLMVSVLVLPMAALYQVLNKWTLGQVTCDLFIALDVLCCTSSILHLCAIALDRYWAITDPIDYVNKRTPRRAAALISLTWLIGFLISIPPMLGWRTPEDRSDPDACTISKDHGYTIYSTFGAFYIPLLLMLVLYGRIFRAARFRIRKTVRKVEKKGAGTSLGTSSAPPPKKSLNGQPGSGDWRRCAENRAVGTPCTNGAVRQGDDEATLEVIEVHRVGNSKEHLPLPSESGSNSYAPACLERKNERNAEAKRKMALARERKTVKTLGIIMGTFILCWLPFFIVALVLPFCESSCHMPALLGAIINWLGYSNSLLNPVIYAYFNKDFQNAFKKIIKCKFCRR

Rattus norvegicus [7] = test: Effective dose in blocking conditioned avoidance responding (CAR) in the rat when administered intraperitoneally; assay type: functional; conditions: ip
Method in brief: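 Rats trained on a discrete-trial single-lever conditioned avoidance task, dosed ip and tested at the time of peak effect. Each dose was given to 6–12 rats. CAR reduction and loss of escape responding were recorded.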

D(1A) dopamine receptor [8] = biological target: T5, D(1A) dopamine receptor (Rattus norvegicus, UniProt P18901); test: Binding affinity at rat Dopamine receptor D1 by [3H]SCH-23390 displacement.
Method in brief: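 Rat striatal tissue suspended in 20 mM NaHepes without sucrose, at 250 volumes of the tissue weight. Labelled with [3H]SCH-23390 added as a 3 nM solution. Nonspecific binding set with unlabelled SCH-23390 added as a 30 μM solution. Incubated 20 min. Run in duplicate, with one to five concentration–response curves per compound.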

D(2) dopamine receptor [9] = biological target: T1, D(2) dopamine receptor; test: Binding affinity in radioreceptor binding assay by using [3H]5-HT radioligand against Dopamine receptor D2
[10] = biological target: T3, 5-hydroxytryptamine receptor 1B; test: Binding affinity in radioreceptor binding assay by using [3H]5-HT radioligand against 5-hydroxytryptamine 1B receptor
Method in brief: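 Rat cortical membranes; [3H]serotonin as ligand, as in the 5-HT-1 assay, with 8-OH-DPAT added at 100 nM final to the incubation medium; assays run in duplicate; one to five concentration-response curves per compound.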

Rattus norvegicus [11] = organism: Rattus norvegicus; test: The percent loss of escape responding was determined for the estimated effective dose 50 values for CAR block; assay type: functional
[12] = biological target: T4, 5-hydroxytryptamine receptor 1A; test: Binding affinity in radioreceptor binding assay by using [3H]5-HT radioligand against 5-hydroxytryptamine 1A receptor
D(1A) dopamine receptor [13] = biological target: T5, D(1A) dopamine receptor; test: Binding affinity in radioreceptor binding assay by using [3H]5-HT radioligand against Dopamine receptor D1

T1 sequence (P61169 whole entry): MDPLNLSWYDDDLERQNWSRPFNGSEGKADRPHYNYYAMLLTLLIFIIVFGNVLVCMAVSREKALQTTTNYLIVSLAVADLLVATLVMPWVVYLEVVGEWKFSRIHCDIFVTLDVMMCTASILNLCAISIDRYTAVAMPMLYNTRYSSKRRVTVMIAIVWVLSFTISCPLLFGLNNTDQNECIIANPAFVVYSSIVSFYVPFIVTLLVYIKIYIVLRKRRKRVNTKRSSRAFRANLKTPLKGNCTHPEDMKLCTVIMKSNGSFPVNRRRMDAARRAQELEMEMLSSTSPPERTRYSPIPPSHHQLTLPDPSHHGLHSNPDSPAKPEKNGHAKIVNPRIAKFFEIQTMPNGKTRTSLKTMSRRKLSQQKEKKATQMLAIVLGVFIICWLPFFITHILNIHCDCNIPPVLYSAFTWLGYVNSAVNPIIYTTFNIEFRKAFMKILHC
T3 sequence (P28564 whole entry): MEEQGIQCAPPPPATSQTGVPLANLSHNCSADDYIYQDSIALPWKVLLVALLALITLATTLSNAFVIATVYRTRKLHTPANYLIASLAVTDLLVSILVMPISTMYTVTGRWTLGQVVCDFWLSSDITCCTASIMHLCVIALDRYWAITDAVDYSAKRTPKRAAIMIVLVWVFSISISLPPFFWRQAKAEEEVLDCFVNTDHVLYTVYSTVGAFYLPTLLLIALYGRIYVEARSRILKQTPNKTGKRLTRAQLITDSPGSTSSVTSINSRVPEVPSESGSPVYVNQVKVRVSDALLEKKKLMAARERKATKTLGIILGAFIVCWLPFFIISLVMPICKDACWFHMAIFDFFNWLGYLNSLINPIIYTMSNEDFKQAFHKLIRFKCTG
T5 sequence (P18901 whole entry): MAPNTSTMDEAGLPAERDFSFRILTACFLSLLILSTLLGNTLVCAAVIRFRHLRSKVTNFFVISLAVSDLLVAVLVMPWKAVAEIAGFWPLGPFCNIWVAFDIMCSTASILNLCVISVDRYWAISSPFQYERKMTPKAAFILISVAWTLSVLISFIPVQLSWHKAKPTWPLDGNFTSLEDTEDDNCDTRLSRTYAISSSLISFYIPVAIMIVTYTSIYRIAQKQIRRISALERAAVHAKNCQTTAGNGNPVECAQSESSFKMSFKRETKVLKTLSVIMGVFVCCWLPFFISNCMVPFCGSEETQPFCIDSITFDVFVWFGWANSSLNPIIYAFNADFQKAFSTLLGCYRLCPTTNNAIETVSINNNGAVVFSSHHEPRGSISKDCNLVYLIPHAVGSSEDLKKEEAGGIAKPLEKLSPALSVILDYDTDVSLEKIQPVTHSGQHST

SMILES	Ki (D(2) dopamine receptor [1]) [nM]	Ki [2] [nM]	Ki [3] [nM]	Ki [4] [nM]	Ki [5] [nM]	Ki [6] [nM]	ED50 (Rattus norvegicus [7]) [mg/kg]	Ki (D(1A) dopamine receptor [8]) [nM]	Ki (D(2) dopamine receptor [9]) [nM]	Ki [10] [nM]	Loss (Rattus norvegicus [11]) [%]	Ki [12] [nM]	Ki (D(1A) dopamine receptor [13]) [nM]
Oc1ccccc1N1CCNCC1	> 1000	516	> 1000	117	74.2	35.3	26.2	> 1000					
FC(F)(F)c1cccc(N2CCNCC2)c1		337	31.1				2.6		530	2.25	0.6	80.6	> 1000

Source: ChEMBL document CHEMBL1124459, “Activity of aromatic substituted phenylpiperazines lacking affinity for dopamine binding sites in a preclinical test of antipsychotic efficacy” (J Med Chem, 1989)
